The target of experiment [1] is T1, HTH-type quorum-sensing regulator RhlR (Pseudomonas aeruginosa (strain ATCC 15692 / PAO1 / 1C / PRS 101 / LMG12228)) (UniProt P54292).
T1 sequence (whole entry): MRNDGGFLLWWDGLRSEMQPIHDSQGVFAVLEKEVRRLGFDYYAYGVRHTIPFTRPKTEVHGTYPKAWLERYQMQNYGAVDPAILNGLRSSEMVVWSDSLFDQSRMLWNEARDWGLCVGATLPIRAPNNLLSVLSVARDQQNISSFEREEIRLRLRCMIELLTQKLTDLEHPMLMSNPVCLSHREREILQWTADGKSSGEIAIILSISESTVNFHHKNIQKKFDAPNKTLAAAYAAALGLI
In words: Antagonist activity at RhlR in Pseudomonas aeruginosa assessed as rhamnolipid production at 100 uM incubated for 24 hrs by Orcinol staining based assay relative to control. Set-up: scale not given: the % may be the effect or the level left.

Experiment [2] addresses T1, HTH-type quorum-sensing regulator RhlR (Pseudomonas aeruginosa (strain ATCC 15692 / PAO1 / 1C / PRS 101 / LMG12228)). Put plainly: Antagonist activity at RhlR in Pseudomonas aeruginosa assessed as rhamnolipid production at 10 uM incubated for 24 hrs by Orcinol staining based assay relative to control. Also noted: scale not given: the % may be the effect or the level left.

For experiment [3], the system named is Pseudomonas aeruginosa. In words: Antibacterial activity against Pseudomonas aeruginosa assessed as bacterial growth at 100 uM incubated for 24 hrs relative to control. It is filed as functional. In a few lines:
(§1)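 P. aeruginosa overnight culture (OD595 1.0) diluted 1:20 in AB medium (pH 7.5, 1% glucose, casamino acids, arginine) with compound, in borosilicate bottles, 37 °C for 24 h without shaking. Growth taken as OD595 of the suspended culture. Attached cells washed twice with PBS, stained with 0.1% crystal violet for 10 min, dye eluted in ethanol and read at 545 nm.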

For experiment [4], the system named is Pseudomonas aeruginosa. Put plainly: Antibacterial activity against Pseudomonas aeruginosa assessed as bacterial growth at 10 uM incubated for 24 hrs relative to control. The class given is functional. In outline:
as §1

Experiment [5] concerns the target T1, HTH-type quorum-sensing regulator RhlR (Pseudomonas aeruginosa (strain ATCC 15692 / PAO1 / 1C / PRS 101 / LMG12228)). Put plainly: Modulation of RhlR in Pseudomonas aeruginosa assessed as biofilm formation at 100 uM incubated for 24 hrs under static condition by crystal violet staining based assay relative to control.
Experiment [6] shares this target. In words: Agonist activity at Pseudomonas aeruginosa RhlR expressed in Escherichia coli DH5alpha assessed as relative protein activity at 1000 uM incubated for 1.5 hrs by luminescence reporter gene assay relative to control. Background: Reporter assays use an easily measured gene product as a stand-in for the process of interest.
Experiment [7] shares this target. In words: Modulation of RhlR in Pseudomonas aeruginosa assessed as biofilm formation at 10 uM incubated for 24 hrs under static condition by crystal violet staining based assay relative to control.
The target is the same in experiment [8]. Put plainly: Antagonist activity at Pseudomonas aeruginosa RhlR expressed in Escherichia coli DH5alpha assessed as relative protein activity at 10 uM incubated for 1.5 hrs in presence of N-butyryl-L-homoserine lactone by luminescence reporter gene assay relative to control. Set-up: scale not given: the % may be the effect or the level left. In a few lines: (§2)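 E. coli DH5α sdiA mutant carrying RhlR and rhlA::lacZ plasmids, at OD595 0.3 in LB. Compound given with BHL (10 µM per footnote) and 0.4% arabinose, 37 °C for 1.5 h.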

Experiment [9] shares this target. Put plainly: Agonist activity at Pseudomonas aeruginosa RhlR expressed in Escherichia coli DH5alpha assessed as relative protein activity at 100 uM incubated for 1.5 hrs by luminescence reporter gene assay relative to control.
For experiment [10] the target is unchanged. Put plainly: Antagonist activity at Pseudomonas aeruginosa RhlR expressed in Escherichia coli DH5alpha assessed as relative protein activity at 100 uM incubated for 1.5 hrs in presence of N-butyryl-L-homoserine lactone by luminescence reporter gene assay relative to control. Set-up: scale not given: the % may be the effect or the level left. In outline:
as §2

In experiment [11] the target is T2, Transcriptional activator protein LasR (Pseudomonas aeruginosa (strain ATCC 15692 / PAO1 / 1C / PRS 101 / LMG12228)) (UniProt P25084).
T2 sequence (whole entry): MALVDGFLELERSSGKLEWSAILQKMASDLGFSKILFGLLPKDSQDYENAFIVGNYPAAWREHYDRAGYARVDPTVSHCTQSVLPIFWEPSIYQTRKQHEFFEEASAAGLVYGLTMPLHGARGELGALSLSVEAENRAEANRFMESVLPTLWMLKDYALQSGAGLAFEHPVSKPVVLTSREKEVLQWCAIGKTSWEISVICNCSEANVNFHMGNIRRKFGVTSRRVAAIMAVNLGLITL
In words: Agonist activity at Pseudomonas aeruginosa LasR expressed in Escherichia coli DH5alpha at 0.1 to 10 uM incubated for 1.5 hrs by luminescence reporter gene assay.

Experiment [12] deals with T2, Transcriptional activator protein LasR (Pseudomonas aeruginosa (strain ATCC 15692 / PAO1 / 1C / PRS 101 / LMG12228)). In words: Antagonist activity at Pseudomonas aeruginosa LasR expressed in Escherichia coli DH5alpha at 0.1 to 10 uM incubated for 1.5 hrs by luminescence reporter gene assay.
In experiment [13] the target is T3, Transcriptional regulator MvfR (Pseudomonas aeruginosa PA14) (UniProt A0A072ZLE6).
T3 sequence (whole entry): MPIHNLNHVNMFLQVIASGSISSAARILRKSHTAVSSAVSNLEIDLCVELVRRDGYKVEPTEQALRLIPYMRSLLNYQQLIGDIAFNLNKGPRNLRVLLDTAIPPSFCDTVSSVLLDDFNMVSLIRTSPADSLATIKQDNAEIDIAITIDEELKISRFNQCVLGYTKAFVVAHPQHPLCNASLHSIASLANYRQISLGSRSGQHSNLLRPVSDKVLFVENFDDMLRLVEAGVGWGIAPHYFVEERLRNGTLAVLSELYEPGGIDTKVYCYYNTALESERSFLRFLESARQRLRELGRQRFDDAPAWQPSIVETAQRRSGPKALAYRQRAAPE
Put plainly: Agonist activity at Pseudomonas aeruginosa PqsR expressed in Escherichia coli DH5alpha at 0.1 to 10 uM incubated for 1.5 hrs by luminescence reporter gene assay.

Experiment [14] has as its target T3, Transcriptional regulator MvfR (Pseudomonas aeruginosa PA14). In words: Antagonist activity at Pseudomonas aeruginosa PqsR expressed in Escherichia coli DH5alpha at 0.1 to 10 uM incubated for 1.5 hrs by luminescence reporter gene assay.
Experiment [15] deals with Pseudomonas aeruginosa. Put plainly: Downregulation of rhlA expression in biofilm of Pseudomonas aeruginosa at 10 uM after 24 hrs by RT-qPCR analysis relative to control. The class given is functional. In outline: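 P. aeruginosa (OD595 1.0) diluted 1:20 in AB medium with compound in borosilicate bottles, 37 °C for 24 h. Total RNA extracted from biofilm cells and run by SYBR RT-qPCR with QS-gene primers. Cycling: 95 °C 10 s, then 40 cycles of 95 °C 10 s and 60 °C 10 s.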
A general note: Quantitative PCR measures a nucleic acid by following its amplification.

Experiment [16] addresses T1, HTH-type quorum-sensing regulator RhlR (Pseudomonas aeruginosa (strain ATCC 15692 / PAO1 / 1C / PRS 101 / LMG12228)). In words: Modulation of RhlR in Pseudomonas aeruginosa assessed as reduction in biofilm formation at 10 uM incubated for 48 hrs under dynamic condition by measuring biofilm volume by 4',6-diamidino-2-phenylindole staining based confocal laser scanning microscopy. In outline:
(§3)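 Drip-flow reactor with glass slides, fed continuously at 0.3 mL/min with AB medium containing 5% P. aeruginosa (OD595 1.0) plus compound, 37 °C for 48 h. Unattached cells removed with PBS. Volume and thickness obtained with Comstat2.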

The target is the same in experiment [17]. Put plainly: Modulation of RhlR in Pseudomonas aeruginosa assessed as reduction in biofilm formation at 10 uM incubated for 48 hrs under dynamic condition by measuring biofilm thickness by 4',6-diamidino-2-phenylindole staining based confocal laser scanning microscopy. In outline:
as §3

For experiment [18] the target is unchanged. In words: Modulation of RhlR in Pseudomonas aeruginosa assessed as inhibition of biofilm formation at 10 uM incubated for 24 hrs under static condition by crystal violet staining based assay relative to control. Set-up: scale not given: the % may be the effect or the level left. In a few lines: as §1
Experiment [19] shares this target. In words: Modulation of RhlR in Pseudomonas aeruginosa assessed as inhibition of biofilm formation at 100 uM incubated for 24 hrs under static condition by crystal violet staining based assay relative to control. Set-up: scale not given: the % may be the effect or the level left. In a few lines: as §1

Active and inactive are the calls of the source. The calls are words filed in the database; no cut-off is given here.

With `CCC[C@H](O)C#Cc1ccc(F)c(F)c1`, the Activity was found to be 52% in experiment [1]; 59% in experiment [2]; 99% in the experiment on Pseudomonas aeruginosa [3]; 98% in the experiment on Pseudomonas aeruginosa [4]; 64% in experiment [5]; 5% in experiment [6]. Also, the Activity in [7] amounted to 79%; in experiment [8] it was 59%; in experiment [9] it was 3%; in experiment [10], 38%.
With `CCCCCC(=O)C#Cc1ccc(F)c(F)c1`, the Activity came to 58% in [1]; 60% in [2]; 88% in the experiment on Pseudomonas aeruginosa [3]; 100% with Pseudomonas aeruginosa [4]; 56% in experiment [5]; 5% in experiment [6]. Also, the Activity in experiment [7] was found to be 71%; in [8] it was 39%; in [9], 3%; in experiment [10], 17%.
With `CCCCC[C@H](O)CC(=O)CCc1ccc(O)c(OC)c1` [GINGEROL], the figures for the Activity with Pseudomonas aeruginosa [3], in the experiment with Pseudomonas aeruginosa [4] and in the experiment on Pseudomonas aeruginosa [15] were 101%, 96% and 38%, respectively. Further, the result in experiment [11], in experiment [13] and in experiment [14] was inactive. Besides, the outcome in experiment [12] was Active.
Regarding `CCC[C@@H](O)C#Cc1ccc(F)c(F)c1`, the Activity amounted to 48% in [1]; 60% in experiment [2]; 102% in the experiment on Pseudomonas aeruginosa [3]; 98% in the experiment on Pseudomonas aeruginosa [4]; 60% in [5]; 5% in experiment [6]. Moreover, the Activity is 74% in [7], 45% in [8], 3% in experiment [9] and 25% in experiment [10].
For the compound `CCCCCC(=O)/C=C/c1ccc(F)c(F)c1`, the Activity is 62% in experiment [1]; 64% in experiment [2]; 103% with Pseudomonas aeruginosa [3]; 103% with Pseudomonas aeruginosa [4]; 61% in experiment [5]; 3% in [6]. Also, the Activity in experiment [7] turned out to be 80%; in [8], 53%; in experiment [9], 4%; in experiment [10] it was 51%.
`CCCCC(=O)C#Cc1ccc(F)c(F)c1`: the Activity in experiment [1] worked out at 49%; in experiment [2] it was 59%; in the experiment on Pseudomonas aeruginosa [3], 89%; with Pseudomonas aeruginosa [4], 100%; in [5], 55%; in [6], 6%. In addition, the Activity in [7] was 75%; in experiment [8] it was 29%; in experiment [9], 4%; in experiment [10], 16%.
Consider `CCCC(O)CC(=O)/C=C/c1ccc(O)c(OC)c1` (configuration not stated), for which the Activity in [1] is 57%; in [2], 73%; with Pseudomonas aeruginosa [3] it was 95%; with Pseudomonas aeruginosa [4], 102%; in experiment [5] it was 65%; in experiment [6], 5%. For the same compound, the Activity was 82% in experiment [7], 73% in experiment [8], 4% in experiment [9] and 65% in experiment [10].
With `CCCC(=O)NC1CCCC1`, the Activity amounted to 45% in experiment [1]; 58% in experiment [2]; 98% in the experiment on Pseudomonas aeruginosa [3]; 95% in the experiment with Pseudomonas aeruginosa [4]; 69% in [5]; 37% in experiment [6]. The Activity is 84% in experiment [7]; 74% in [8]; 4% in [9]; 54% in experiment [10]; 14.4 um3/um2 in experiment [16]; 20.2 µm in experiment [17]. In addition, the Activity in the experiment on Pseudomonas aeruginosa [15] is given as 65 - 79%. The result in [11], in experiment [13] and in experiment [14] was inactive.
As to `CCCC(O)CC(=O)CCc1ccc(O)c(OC)c1` (configuration not stated), the Activity in experiment [9] was 3 to 4%; in experiment [10], 54 to 69%; in [18], 14 to 32%; in experiment [19], 29 to 53%; in the experiment on Pseudomonas aeruginosa [15], 65 - 79%. The result in experiment [11], in experiment [12], in experiment [13] and in experiment [14] was inactive.
Take `CCCC(O)CC(=O)/C=C/c1ccc(O)c(O)c1` (configuration not stated): the Activity turned out to be 50% in experiment [1]; 56% in experiment [2]; 104% with Pseudomonas aeruginosa [3]; 99% with Pseudomonas aeruginosa [4]; 72% in [5]; 5% in experiment [6]. Besides, the Activity came to 84% in experiment [7], 60% in experiment [8], 3% in experiment [9] and 43% in [10].
`CCCC(O)CC(=O)/C=C/c1cccc(OC)c1` (configuration not stated): the Activity in experiment [1] is 83%; in experiment [2] it was 91%; with Pseudomonas aeruginosa [3] it was 95%; in the experiment with Pseudomonas aeruginosa [4], 96%; in experiment [5], 73%; in experiment [6], 4%. For the same compound, the Activity in experiment [7] stood at 88%; in [8] it was 89%; in experiment [9] it was 2%; in experiment [10] it was 94%.

The record behind these values is ChEMBL document CHEMBL4619802, “Discovery and Characterization of Pure RhlR Antagonists against Pseudomonas aeruginosa Infections” (J Med Chem, 2020).
